Laboratory results as given in publication PMC5147544 (Science signaling, 2016).
Values belong to the substance of their own block, whether it stands above or below them.

Experiments:
[1] = target: mouse hypothalamic membranes (Mus musculus, UniProt P30731); experiment: Displacement of [125I]Tyr-rPEN binding in mouse hypothalamic membranes; details: [125I]Tyr-rPEN 3 nM, membranes 30 μg, peptide 0 to 10 μM; Fig. 1C
[2] = target: endogenous mouse GPR83 in brain (hypothalamus, hippocampus, PVN) (mouse (endogenous in hypothalamus, hippocampus)) (UniProt P30731); experiment: radioligand binding
[3] = intracerebroventricular administration; cited from earlier work
[4] = target: Neuro2A cells (Mus musculus, UniProt P30731); experiment: Neurite outgrowth assay; format: cell-based; details: 1 μM peptide, 16 to 20 hours at 37°C, protease inhibitor cocktail; Fig. 3A
Summary of the method: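 Neuro2A cells were plated on poly-L-lysine, 20,000 per well, in 10% FBS medium. Next day, in serum-free medium, cells got 1 μM peptide or vehicle with protease inhibitors for 16–20 h at 37°C. Sequential 40× images covered ~300–500 cells, with repeats on different days. Blinded scoring: a cell counted positive if its neurite was longer than twice the cell diameter.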

[5] = target: T1, hGPR83 (Homo sapiens, UniProt Q9NYM4); experiment: [35S]GTPγS binding in membranes from CHO hGPR83 cells; format: biochemical; details: membranes 20 μg; Fig. 4E
Summary of the method: (§1)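 Membranes (20 μg) were incubated 1 h at 30°C with peptide (0 to 1 μM final), 2 mM GDP and 0.5 nM [³⁵S]GTPγS. Buffer was 50 mM Hepes, 5 mM MgCl₂, 100 mM NaCl, 1 mM EDTA (pH 7.4) with protease inhibitors. Nonspecific binding was taken with 10 μM cold GTPγS, and basal as GDP without ligand. Samples were filtered on GF/B, washed three times with ice-cold 50 mM tris-Cl and counted by scintillation.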

[6] = target: T1, hGPR83; experiment: Displacement of [125I]Tyr-rPEN binding to CHO hGPR83 cell membranes; details: Fig. 4D
Summary of the method: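 Membranes were prepared from CHO cells expressing untagged hGPR83 by homogenising in ice-cold 20 mM tris-Cl, 250 mM sucrose, 2 mM EGTA, 1 mM MgCl₂ (pH 7.4), then spinning at 27,000g. Membranes (50 μg) were incubated 1 h at 37°C in 50 mM tris-Cl (pH 7.4) plus protease inhibitors with 3 nM [¹²⁵I]Tyr-rPEN and competitor peptide (0 to 10 μM). Samples were filtered on GF/B, washed three times with ice-cold buffer and counted by scintillation.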

[7] = [35S]GTPγS binding in membranes from control CHO cells; format: biochemical, Chinese hamster; details: membranes 20 μg, CHO alone; Fig. 4E
Summary of the method: as §1

T1 sequence (Q9NYM4 17-423): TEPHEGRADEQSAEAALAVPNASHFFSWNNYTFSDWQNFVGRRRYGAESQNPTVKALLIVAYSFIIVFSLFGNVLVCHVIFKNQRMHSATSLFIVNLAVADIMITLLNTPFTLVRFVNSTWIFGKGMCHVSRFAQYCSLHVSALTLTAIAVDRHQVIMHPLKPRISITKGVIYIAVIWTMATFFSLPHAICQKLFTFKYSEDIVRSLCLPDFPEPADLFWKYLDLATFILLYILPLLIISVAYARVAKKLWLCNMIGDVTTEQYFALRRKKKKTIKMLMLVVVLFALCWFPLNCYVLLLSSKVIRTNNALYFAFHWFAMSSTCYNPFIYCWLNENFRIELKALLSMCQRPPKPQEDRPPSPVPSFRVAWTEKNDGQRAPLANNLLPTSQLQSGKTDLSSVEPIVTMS
Neuro2A cells, sequence (P30731 18-423): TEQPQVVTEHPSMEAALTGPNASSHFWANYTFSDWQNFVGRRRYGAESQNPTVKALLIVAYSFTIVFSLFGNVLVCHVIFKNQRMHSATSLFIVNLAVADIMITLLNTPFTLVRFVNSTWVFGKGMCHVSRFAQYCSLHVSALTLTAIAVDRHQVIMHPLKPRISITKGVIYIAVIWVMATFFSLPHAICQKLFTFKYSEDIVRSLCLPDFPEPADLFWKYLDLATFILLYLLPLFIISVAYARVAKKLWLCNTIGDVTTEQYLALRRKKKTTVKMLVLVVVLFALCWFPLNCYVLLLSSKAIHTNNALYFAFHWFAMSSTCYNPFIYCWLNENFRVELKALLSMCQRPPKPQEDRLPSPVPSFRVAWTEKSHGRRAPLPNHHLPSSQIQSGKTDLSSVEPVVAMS
endogenous mouse GPR83 in brain (hypothalamus, hippocampus, PVN) (mouse (endogenous in hypothalamus, hippocampus)), sequence (P30731 18-423): as above
mouse hypothalamic membranes, sequence (P30731 18-423): as above

Substance: N-terminally tyrosinated, radioiodinated rat PEN (peptide)
Kd [2]: 8 nM

Substance: PEN: proSAAS-derived peptide PEN, species form not stated at this place (AADHDVGSELPPEGVLGALLRV; PEN; UniProt Q9UHG2 221-242, looked up)
effect on food intake [3]: did not elicit a significant effect

Substance: bigLEN: proSAAS-derived peptide bigLEN, species form not stated at this place (LETPAPQVPARRLLPP; Big LEN; UniProt Q9UHG2 245-260, looked up)
effect on food intake [3]: did not elicit a significant effect

More lines, main results first:

competition for [125I]Tyr-rPEN binding [1]: did not compete for binding
Substance: LENPSPQAPA [rlittleLEN]

number of neurites [4]: significantly increased
Substance: mbigLEN: mouse bigLEN, proSAAS-derived neuropeptide that activates GPR171 (LENPSPQAPARRLLPP; Big LEN; UniProt Q9QXV0 243-258, looked up)

GTPγS binding [5]: small increase
displacement of [125I]Tyr-rPEN ([6]; 10 μM NPY, not significant (one-way ANOVA, P = 0.37)): ~ 20%
displacement of [125I]Tyr-rPEN ([6]; NPY at concentrations below 1 μM, [125I]Tyr-rPEN 3 nM, membranes 50 μg): did not displace
Substance: neuropeptide Y [NPY]
GTPγS binding [7]: small increase

number of neurites [4]: significantly increased
Substance: rSAAS: rat SAAS, proSAAS-derived peptide (ARPVKEPRSLSAASAPLAETSTPLRL; Big SAAS; UniProt Q9QXU9 34-59, looked up)
